Measured values: paper PMC4971285 (International Journal for Parasitology: Drugs and Drug …, 2016)
Where two headings read alike, the source gives them in different places.

What was measured:
[1] = Cytotoxicity on Vero cells; format: cell-based; conditions: African green monkey
In short: (§1)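 Vero cells kept in RPMI 1640 with 10% FBS at 37 °C, 5% CO2, seeded 1.5 × 10^4/well and cultured 24 h. Treated 72 h at 100 to 3.7 μM, with or without 30 μM heme in medium. Resazurin (0.005%) added for 4 h at 37 °C, fluorescence read at 530/600 nm. CC50 fitted from dose-response versus untreated control. Triplicates.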

[2] = Cytotoxicity on primary cardiomyocytes; format: cell-based, mice; conditions: mouse, primary embryonic cardiomyocytes
In short: (§2)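 Heart muscle cells were enzymatically isolated from mouse embryo myocardia and grown in DMEM with 2.5 mM CaCl2, 2% chick embryo extract, 7% FBS and 1 mM L-glutamine. Seeded 7 × 10^4/well, cultured 24 h, then treated 72 h at 100 to 3.7 μM, with or without 30 μM heme. Resazurin 0.005% for 4 h, fluorescence at 530/600 nm. CC50 fitted against untreated control. Triplicates.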

[3] = Epimastigote growth inhibition; format: cell-based; conditions: Trypanosoma cruzi
In short: (§3)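 Log-phase Y-strain epimastigotes (5 × 10^5/mL) treated 72 h at 28 °C in BHI with folic acid, 150 μM hemin and 10% FBS, at 50, 25 and 12.5 μM. Final DMSO ≤1%. Counted in a Neubauer chamber, with motility and morphology as viability criteria. IC50 derived by probit. Selectivity index taken as cardiomyocyte CC50 divided by epimastigote IC50.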

[4] = system: T. cruzi Y epimastigote forms; experiment: Epimastigote growth inhibition; format: cell-based; conditions: Trypanosoma cruzi, 72 h, read-out: IC50 (Concentration that inhibits the growth of 50% of T. cruzi Y epimastigote forms within 72 h), 72 h, in the presence of 150 μM of heme, Probit
In short: as §3

T. cruzi Y amastigotes = experiment: Intracellular amastigotes in infected cardiomyocytes; format: cell-based; conditions: Trypanosoma cruzi, Cardiomyocyte, 72 h, read-out: Percentage of amastigote growth inhibition, 72 h of treatment with 10 μM of compounds
Vero cells = experiment: Cytotoxicity on Vero cells; format: cell-based
In short: as §1

Cardiomyocytes = experiment: Cytotoxicity on primary cardiomyocytes; format: cell-based, mice; conditions: read-out: CC50 Vero/CM, cardiomyocytes, 72 h, resazurin
In short: as §2

[5] = system: T. cruzi Y trypomastigotes; experiment: Trypomastigote viability; format: cell-based, Trypanosoma cruzi; conditions: 30 μM compound, 24 h, with vs without 30 μM hemin
In short: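 Culture-derived Y-strain trypomastigotes were collected from infected Vero supernatants at 4 dpi. Parasites (2 × 10^6/100 μl) incubated 24 h at 37 °C in RPMI 1640 with 30 μM test compound, with or without 30 μM hemin. […] Viability read by resazurin (0.005%) fluorescence at 530/600 nm. Percentage death calculated against the matching untreated or hemin-only control.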

What does the source list for N#Cc1cnc2ccc(Cl)cc2c1Nc1cccc(Br)c1 [Compound 1f, 4-(3’-bromophenylamino)-6-chloroquinoline-3-carbonitrile]?
CC50 at 72 h [1]: 71 ± 26 µM; CC50 at 72 h [2]: > 100 µM; selectivity ratio at 72 h [3]: > 4.7; IC50 [4]: 21.2 ± 14.2 µM; inhibition of growth at 10 µM (T. cruzi Y amastigotes): 60.4 ± 9%

With N#Cc1cnc2ccc(Cl)cc2c1Nc1cccc(F)c1 [Compound 1b, 6-chloro-4-(3’-fluorophenylamino)quinoline-3-carbonitrile] as the molecule, how does the CC50 at 72 h [1] read?
Its CC50 at 72 h is 69 ± 22 µM.

And the CC50 at 72 h [2]?
The CC50 at 72 h was 67 ± 11.6 µM.

And the selectivity ratio at 72 h [3]?
The selectivity ratio at 72 h was 4.

What about the IC50 [4] of the same molecule?
Its IC50 is 16.6 ± 0.2 µM.

And the inhibition of growth at 10 µM (T. cruzi Y amastigotes)?
Its inhibition of growth at 10 µM is 53.2 ± 10%.

Which results are given for N#Cc1cnc2ccc(Cl)cc2c1Nc1ccc(F)cc1 [Compound 1c, 6-chloro-4-(4’-fluorophenylamino)quinoline-3-carbonitrile]?
CC50 at 72 h [1]: > 100 µM; CC50 at 72 h [2]: > 100 µM; selectivity ratio at 72 h [3]: > 11.4; IC50 [4]: 8.8 ± 1.3 µM; inhibition of growth at 10 µM (T. cruzi Y amastigotes): 52.5 ± 6%

For N#Cc1cnc2ccc(Cl)cc2c1Nc1ccccc1Cl [Compound 1d, 6-chloro-4-(2’-chlorophenylamino)quinoline-3-carbonitrile], which CC50 at 72 h [1] is on record?
The CC50 at 72 h was 64 ± 12.5 µM.

What about the CC50 at 72 h [2] of the same molecule?
Its CC50 at 72 h is 47.7 ± 13 µM.

And the selectivity ratio at 72 h [3]?
Its selectivity ratio at 72 h is 1.19.

What about the IC50 [4] of the same molecule?
Its IC50 is 40 ± 13.7 µM.

And the inhibition of growth at 10 µM (T. cruzi Y amastigotes)?
Its inhibition of growth at 10 µM is 57.6 ± 8%.

Which CC50 at 72 h [1] does the source give for N#Cc1cnc2ccc(Cl)cc2c1Nc1cccc(Cl)c1 [Compound 1e, 6-chloro-4-(3’-chlorophenylamino)quinoline-3-carbonitrile] here?
The CC50 at 72 h was 89 ± 18 µM.

And the CC50 at 72 h [2]?
The CC50 at 72 h was 65.2 ± 18.5 µM.

What about the selectivity ratio at 72 h [3] of the same molecule?
The selectivity ratio at 72 h was 4.2.

What about the IC50 [4] of the same molecule?
Its IC50 is 15.4 ± 0.7 µM.

What about the inhibition of growth at 10 µM (T. cruzi Y amastigotes) of the same molecule?
Its inhibition of growth at 10 µM is 55.4 ± 7%.

Which CC50 at 72 h [1] does the source give for O=C(Cn1ccnc1[N+](=O)[O-])NCc1ccccc1 [Bz, benznidazole, reference compound] here?
The CC50 at 72 h was > 100 µM.

What about the CC50 (Vero cells; read-out: CC50 Vero/CM, medium without heme, 72 h, resazurin) of the same molecule?
Its CC50 is > 100 µM.

And the CC50 (Vero cells; read-out: CC50 Vero/CM, with 30 μM of heme, 72 h, resazurin)?
Its CC50 is > 100 µM.

And the CC50 at 72 h [2]?
The CC50 at 72 h was > 100 µM.

And the CC50 (Cardiomyocytes; medium without heme)?
The CC50 was > 100 µM.

And the CC50 (Cardiomyocytes; with 30 μM of heme)?
The CC50 was > 100 µM.

What about the selectivity ratio at 72 h [3] of the same molecule?
The selectivity ratio at 72 h was > 17.9.

What about the IC50 [4] of the same molecule?
Its IC50 is 5.6 ± 0.05 µM.

What about the “increase in activity (death of trypomastigote forms) by combination with hemin” value [5] of the same molecule?
The value was “about 1.3 fold”.

And the inhibition of growth at 10 µM (T. cruzi Y amastigotes)?
Its inhibition of growth at 10 µM is 99.8 ± 0.4%.

With N#Cc1cnc2ccc(Cl)cc2c1Nc1ccccc1 [Compound 1a, 6-chloro-4-(phenylamino)quinoline-3-carbonitrile] as the molecule, how does the CC50 at 72 h [1] read?
The CC50 at 72 h was > 100 µM.

And the CC50 at 72 h [2]?
The CC50 at 72 h was > 100 µM.

What about the selectivity ratio at 72 h [3] of the same molecule?
Its selectivity ratio at 72 h is > 5.68.

And the IC50 [4]?
Its IC50 is 17.6 ± 6.1 µM.

And the “increase in activity (death of trypomastigote forms) by combination with hemin” value [5]?
Its value is ~1.6 fold.

What about the inhibition of growth at 10 µM (T. cruzi Y amastigotes) of the same molecule?
The inhibition of growth at 10 µM was 45.5 ± 9%.
